# Numbering of substitutions follows the chain as printed. Activity calls are given as the source filed them. The calls are words filed in the database; no cut-off is given here.
# What was measured:
# [1] = system: T1, Retinoic acid receptor RXR-alpha (Homo sapiens), P19793 [A272W]; settings: HEK-293T, 1 uM
# T1 sequence (whole entry): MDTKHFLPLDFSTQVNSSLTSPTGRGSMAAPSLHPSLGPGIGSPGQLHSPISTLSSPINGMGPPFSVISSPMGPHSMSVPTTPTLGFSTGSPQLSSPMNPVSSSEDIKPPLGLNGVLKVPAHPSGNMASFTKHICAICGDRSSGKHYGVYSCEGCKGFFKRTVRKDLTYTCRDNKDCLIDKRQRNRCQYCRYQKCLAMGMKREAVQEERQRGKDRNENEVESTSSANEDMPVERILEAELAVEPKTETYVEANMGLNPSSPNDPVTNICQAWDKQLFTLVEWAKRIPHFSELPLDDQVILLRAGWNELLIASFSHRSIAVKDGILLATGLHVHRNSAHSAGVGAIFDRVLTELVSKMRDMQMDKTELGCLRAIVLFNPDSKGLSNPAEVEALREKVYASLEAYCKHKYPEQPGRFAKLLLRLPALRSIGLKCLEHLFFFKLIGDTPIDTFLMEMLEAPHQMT
# [2] = system: T2, Retinoic acid receptor RXR-alpha (Homo sapiens), P19793 [F313A]; settings: HEK-293T, 1 uM
# T2 sequence (whole entry): T1 sequence (whole entry) with W272A, F313A
# [3] = system: T3, Retinoic acid receptor RXR-alpha (Homo sapiens), P19793 [C432W]; settings: HEK-293T, 1 uM
# T3 sequence (whole entry): T1 sequence (whole entry) with W272A, C432W
# [4] = system: T4, Retinoic acid receptor RXR-alpha (Homo sapiens), P19793 [V298S]; assay: Antagonist activity against RXRalpha V298S mutant (unknown origin) expressed in human HEK293T cells assessed as inhibition of 9-cis-RA-induced receptor transactivation at 1 uM after 18 hrs by luciferase reporter gene based mammalian one-hybrid assay; type: cell-based; settings: HEK-293T
# T4 sequence (whole entry): T1 sequence (whole entry) with W272A, V298S
# Procedure, shortened: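 The pG5-Luc reporter was cotransfected with pBind-RXRα/V298S (Gal4-fusion construct) into HEK-293T cells. Cells were then exposed to the indicated compounds for 18 h, and luciferase reporter activity was measured.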
# [5] = biological target: T5, Retinoic acid receptor RXR-alpha (Homo sapiens) (UniProt P19793); assay: Antagonist activity against Myc-tagged RXRalpha ligand binding domain (unknown origin) expressed in human MCF7 cells assessed as inhibition of 9-cis-RA-induced receptor transactivation after 18 hrs by luciferase reporter gene based mammalian one-hybrid assay; type: cell-based
# T5 sequence (whole entry): T1 sequence (whole entry) with W272A
# Procedure, shortened: (§1)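 MCF-7 cells co-transfected with pG5-Luc reporter and pBind-RXRα-LBD. […] Read-out was dual-luciferase, with firefly normalized to Renilla for transfection efficiency. Single-concentration tests used 10 μM. Mean ± SD.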
# [6] = biological target: T5, Retinoic acid receptor RXR-alpha (Homo sapiens); assay: Antagonist activity against Myc-tagged RXRalpha ligand binding domain (unknown origin) expressed in human MCF7 cells assessed as inhibition of 9-cis-RA-induced receptor transactivation at 10 uM after 18 hrs by luciferase reporter gene based mammalian one-hybrid assay; type: cell-based
# Procedure, shortened: as §1
SMILES,inhibition [1],inhibition [2],inhibition [3],inhibition [4],inhibition [5],inhibition [6]
CCCOc1cc2c(cc1C(=C1CC1)c1ccc(C(=O)O)cc1)C(C)(C)CCC2(C)C,inactive,Active,inactive,Active,,
CCCCCOc1cc2c(cc1-c1cc(/C=C/C(=O)O)ccc1O)C(C)(C)CCC2(C)C,,,,Active,,
CCC(Sc1nc2ccccc2s1)C(=O)N/N=C/c1c(O)ccc2ccccc12 (configuration not stated),,,,,Dose-dependent effect,Active

# Reference: ChEMBL document CHEMBL3352174, “Identification of a New RXRα Antagonist Targeting the Coregulator-Binding Site” (ACS Med Chem Lett, 2014)
